Measured values pooled from the literature.
Lines come from different studies, so protocols differ.
SLC22A11: Solute carrier family 22 member 11 (SLC22A11, Homo sapiens, UniProt Q9NSA0)
RIOK1: Serine/threonine-protein kinase RIO1 (RIOK1, Homo sapiens, UniProt Q9BRS2)

CCCCNc1ccc(C(=O)OCCN(C)C)cc1  inhibition (SLC22A11; transporter uptake, inhibitor; 25 µM): 80.3%
O=C(ON1C(=O)CCC1=O)c1cc(C(F)(F)F)cc(C(F)(F)F)c1  kinact/KI (CD209 antigen (CD209, Homo sapiens, UniProt Q9NNX6); cell-free assay, inhibitor; pH 7.4): 91.7 M⁻¹ s⁻¹
CN(CCOc1ccc(CC2SC(=O)NC2=O)cc1)c1ccccn1 (stereo not drawn)  inhibition (SLC22A11; transporter uptake, inhibitor; 25 µM): 94.1%
C[C@]1(O)CCCN(c2nc(Nc3ccc(S(=O)(=O)N[C@H]4CC[C@H](CN5CCN(c6ccc(C7CCC(=O)NC7=O)cc6F)CC5)CC4)cc3F)ncc2C(F)(F)F)C1 (stereo partly drawn)  remaining binding (RIOK1; binding, competition with immobilised ligand; 1 µM): 100%
C[C@@H]1CC(=O)NN=C1c1ccc(NN=C(C#N)C#N)cc1  inhibition (SLC22A11; transporter uptake, inhibitor; 25 µM): 76.1%
Cc1cc(O)c(-c2ccc([C@@H](C)CN(C)C)cc2)c2c1[nH]c(=O)c1sccc12  inhibition (Receptor-interacting serine/threonine-protein kinase 4 (RIPK4, Homo sapiens, UniProt P57078); enzyme activity, inhibitor; 0.1 µM): 0.327%
CNS(=O)(=O)c1ccc(Nc2ncc(C(F)(F)F)c(N3CCC[C@](C)(O)C3)n2)c(C)c1  remaining binding (RIOK1; binding, competition with immobilised ligand; 1 µM): 99%
C1=C/COCc2cc(ccc2OCCN2CCCC2)Nc2nccc(n2)-c2cccc(c2)COC/1  remaining signal (Tyrosine-protein kinase ITK/TSK (ITK, Homo sapiens, UniProt Q08881); cell-free assay; 0.1 µM): 90%
C#Cc1cc(-c2cc(Nc3nc(N[C@@H](C)c4ccc(F)cn4)ncc3Cl)n[nH]2)ccc1C=O  inhibition (Serine/threonine-protein kinase SIK2 (SIK2, Homo sapiens, UniProt Q9H0K1); enzyme activity, inhibitor; 0.2 µM): 97.4%
Cc1cc(S(=O)(=O)N[C@H]2CC[C@H](CN3CCN(c4ccc(C5CCC(=O)NC5=O)cc4F)CC3)CC2)ccc1Nc1ncc(C(F)(F)F)c(N2CCC[C@](C)(O)C2)n1 (stereo partly drawn)  remaining binding (RIOK1; binding, competition with immobilised ligand; 1 µM): 79%
COc1ccc2oc(-c3ccc4nc(N)oc4c3)c/c(=N\c3ccccc3NC(=O)CCN)c2c1  remaining binding (Transient receptor potential cation channel subfamily M member 7 (TRPM7, Homo sapiens, UniProt Q96QT4); binding; 1 µM): 106%
NC/C(=C\F)COc1cccc(Cn2c(=S)[nH]c(=O)c3[nH]cnc32)c1  inhibition (Diamine oxidase [copper-containing] (AOC1, Homo sapiens, UniProt P19801); enzyme activity, inhibitor; 1 µM): 2.46%
O=C(O)CCc1nc(-c2ccccc2)c(-c2ccccc2)o1  inhibition (SLC22A11; transporter uptake, inhibitor; 25 µM): 81.6%
CCN1/C(=C/C(C)=O)Sc2ccc(F)cc21  inhibition (5-hydroxytryptamine receptor 3A (HTR3A, Homo sapiens, UniProt P46098); ligand displacement, radioligand; 10 µM): 0%
CC(=O)Oc1ccccc1C(=O)Nc1ncc([N+](=O)[O-])s1  inhibition (SLC22A11; transporter uptake, inhibitor; 25 µM): 76.5%
CCCCC(=O)Nc1ccc(-c2ccc3ncn(CCC)c(=O)c3c2)cn1  remaining binding (RIOK1; binding, competition with immobilised ligand; 0.5 µM): 100%
CC(C)n1c(/C=C/C(O)CC(O)CC(=O)O)c(-c2ccc(F)cc2)c2ccccc21 (stereo not drawn)  inhibition (SLC22A11; transporter uptake, inhibitor; 25 µM): 82%
Cc1cc(F)cc2c(CCC(=O)N[C@@H]3C(=O)NC[C@H]3O)c(-c3ccc(F)cc3)[nH]c12  inhibition (Alpha-2A adrenergic receptor (ADRA2A, Homo sapiens, UniProt P08913); cell-free assay; 10 µM): 26%
